For one experiment, the system named is HL-60. The experiment is described as follows: Cytotoxicity was tested in HL60 cells by the trypan blue exclusion assay. The class given is functional, cell-based. As to conditions: Homo sapiens. The gist of the method: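 HL60 cells exposed to at least five compound concentrations plus no-drug control, in duplicate in 96-well plates. Growth inhibition counted by trypan blue exclusion on a hemocytometer. IC50 derived by median-effect plot analysis.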

For experiment [1], the system named is MT4. The experiment is described as follows: AntiHIV-1 activity measured in MT-4 cells at 5 to 6 different concentrations, using the P24 antigen enzyme-linked immunosorbent assay (ELISA). It is filed as functional, cell-based. Conditions: Homo sapiens. The gist of the method:
(§1)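 MT4 cells infected with HIV-1 at 200 TCID50 per 10^6 cells, adsorbed 1 h at 37 °C, 5% CO2, washed, resuspended at 10^6 cells/3 mL. Compounds added immediately at five to six concentrations. After 5 days at 37 °C, cell-free supernatant assayed for P24 core antigen by ELISA kit or for RT activity. EC50 from median-effect plot analysis against untreated infected controls.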

Experiment [2] relates to MT4. The experiment is described as follows: AntiHIV-1 activity measured in MT-4 cells at 5 to 6 different concentrations, using the reverse transcriptase (RT) assay. Conditions: Homo sapiens. The class given is functional, cell-based. The gist of the method:
as §1

Experiment [3] is described as follows: Selectivity ratio to IC50 of MT4 cells and EC50, anti-HIV activity of MT-4 cells. The class given is functional. The gist of the method: (§2)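 Selectivity ratio is the cytotoxic IC50 (MT4 or HL60 cells, […]) divided by the anti-HIV-1 EC50 from P24 ELISA or RT assay in infected MT4 cells.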
Experiment [4] is described as follows: Selectivity ratio to IC50 of HL60 cells and EC50, anti-HIV activity of MT-4 cells. The class given is functional, HL-60. In a few lines:
as §2

In experiment [5] the test system is MT4. Kind of experiment: Cytotoxicity was tested in MT-4 cells by the XTT-microculture tetrazolium assay. It is filed as functional, cell-based. Conditions: Homo sapiens. In a few lines: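 MT4 cells exposed in duplicate in 96-well plates to at least five concentrations for 4 days. PMS-XTT (0.075 mM PMS with 1 mg/mL XTT in serum-free medium) added, then 6 h at 37 °C before reading. IC50 derived by median-effect plot analysis.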

Several values for one entry are separate records, joined by “and”; a condition that tells them apart may be missing. Identical values can stand only once.

The source of these data is ChEMBL document CHEMBL1124868, “Synthesis and anti-HIV-1 activity of 2'-"up"-fluoro analogues of active anti-AIDS nucleosides 3'-azido-3'-deoxythymidine (AZT) and 2',3'-dideoxycytidine (DDC)” (J Med Chem, 1990).

Usually IC50 stands for the concentration needed to halve the response being measured. In general, EC50 refers to the concentration giving half of the maximal effect. Low readings indicate higher potency in that assay, high ones lower potency in that assay. For `Cc1cn([C@H]2C[C@H](N=[N+]=[N-])[C@@H](CO)O2)c(=O)[nH]c1=O` [ZIDOVUDINE], in the experiment on HL-60, the concentration for half-maximal inhibition (IC50) is 96 µM. The EC50 in the experiment with MT4 [1] amounted to 0.006 µM; in the experiment on MT4 [2], 0.0045 µM. Also, the Selectivity ratio is 8833 and 11778 in experiment [3]; 16000 and 21333 in experiment [4].
In the experiment on HL-60, `Cc1cn([C@@H]2O[C@H](CO)[C@@H](N=[N+]=[N-])[C@H]2F)c(=O)[nH]c1=O` yielded an IC50 of 440 µM. The EC50 in the experiment with MT4 [1] came out at 168 µM; in the experiment on MT4 [2] it was 103 µM. Besides, the Selectivity ratio in experiment [3] was 1.26 and 2.06; in experiment [4], 2.62 and 4.27.
For `Nc1ccn([C@H]2CC[C@@H](CO)O2)c(=O)n1` [ZALCITABINE], in the experiment with HL-60, 100 µM corresponded to half-maximal inhibition (IC50). Besides, the EC50 in the experiment on MT4 [1] worked out at 0.236 µM; in the experiment with MT4 [2] it was 0.24 µM. Further, the Selectivity ratio in experiment [3] was 1326 and 1304; in experiment [4], 424 and 417.
Consider `Nc1ccn([C@@H]2O[C@H](CO)C[C@@H]2F)c(=O)n1`, for which the IC50 came out at 707 µM in the experiment on HL-60 and 1480 µM in the experiment with MT4 [5]. For the same molecule, the EC50 was determined as 2.66 µM with MT4 [1] and 2.54 µM in the experiment on MT4 [2]. Besides, the Selectivity ratio was 328 and 343 in experiment [3]; 266 and 278 in experiment [4].
